Tests used:
Assay type in all cases: functional, cell-based
B16 = assay: Antiproliferative activity against mouse B16 cells after 24 hrs by MTT assay; conditions: B16, 24 h
Method in brief: (§1)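 MTT proliferation assay on HUVECs and on HepG2, A375, U251, B16 and HCT116 cells. Results reported as IC50.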

HepG2 = assay: Antiproliferative activity against human HepG2 cells after 24 hrs by MTT assay; conditions: HepG2, 24 h; method in brief: as §1
HUVEC = assay: Antiproliferative activity against HUVEC after 24 hrs by MTT assay; conditions: Homo sapiens; method in brief: as §1
A-375 = assay: Antiproliferative activity against human A375 cells after 24 hrs by MTT assay; conditions: A-375, 24 h; method in brief: as §1
[1] = Antiproliferative activity against human HCT116 cells after 24 hrs by MTT assay; conditions: HCT-116, 24 h; method in brief: as §1
U-251 = assay: Antiproliferative activity against human U251 cells after 24 hrs by MTT assay; conditions: U-251, 24 h; method in brief: as §1

IC50 (B16) | IC50 (HepG2) | IC50 (A-375) | IC50 (U-251) | SMILES | IC50 (HUVEC) | IC50 [1]
> 10 µM | > 10 µM | > 10 µM | > 10 µM | CC1(C)C=Cc2c(ccc3c(=O)c(-c4ccc(O)cc4)coc23)O1 | > 10 µM | > 10 µM
> 10 µM | > 10 µM | > 10 µM | > 10 µM | CC1(C)C=Cc2c(ccc3c(=O)c(-c4ccc5c(c4)OCCO5)coc23)O1 | > 10 µM | > 10 µM
5.1 µM | 3.45 µM | 4.75 µM | 5.9 µM | C=CCOc1ccc2c(=O)c(-c3cc(OC)c(OC)cc3OC)coc2c1 | > 10 µM | 6.6 µM
> 10 µM | > 10 µM | > 10 µM | > 10 µM | COc1ccc(-c2coc3c4c(ccc3c2=O)OC(C)(C)C=C4)c(OC)c1 | > 10 µM | > 10 µM
1.12 µM | 1 µM | 1.72 µM | 3.2 µM | COc1cc(OC)c(-c2coc3cc(OCc4ccc(F)cc4)ccc3c2=O)cc1OC | > 10 µM | 0.95 µM
> 10 µM | > 10 µM | > 10 µM | > 10 µM | COc1ccc(-c2coc3c4c(ccc3c2=O)OC(C)(C)C=C4)c(OC)c1OC | > 10 µM | > 10 µM
4.18 µM | 1.69 µM | 2.02 µM | > 10 µM | COc1cc(OC)c(-c2coc3cc(OCc4ccccc4Cl)ccc3c2=O)cc1OC | > 10 µM | 2.45 µM
> 10 µM | > 10 µM | > 10 µM | > 10 µM | COc1cccc(-c2coc3c4c(ccc3c2=O)OC(C)(C)C=C4)c1F | > 10 µM | > 10 µM
2.44 µM | 1.23 µM | 1.3 µM | 3.51 µM | COc1cc(OC)c(-c2coc3cc(OCc4cccc(F)c4)ccc3c2=O)cc1OC | 5.3 µM | 4.92 µM
3.55 µM | > 10 µM | 8.9 µM | 2.5 µM | CC1(C)C=Cc2c(ccc3c(=O)c(-c4ccc(C(F)(F)F)cc4Cl)coc23)O1 | > 10 µM | 3.8 µM
> 10 µM | > 10 µM | > 10 µM | > 10 µM | CC1(C)C=Cc2c(ccc3c(=O)c(-c4ccc5c(c4)OCO5)coc23)O1 | > 10 µM | > 10 µM
> 10 µM | > 10 µM | > 10 µM | > 10 µM | COc1cc(OC)c(-c2coc3cc(OC(=O)Cc4cccc(C(F)(F)F)c4)ccc3c2=O)cc1OC | > 10 µM | > 10 µM
> 10 µM | > 10 µM | > 10 µM | > 10 µM | COc1cc(-c2coc3c4c(ccc3c2=O)OC(C)(C)C=C4)cc(OC)c1OC | > 10 µM | > 10 µM
> 10 µM | 2.5 µM | > 10 µM | 9.4 µM | COc1cc(OC)c(-c2coc3cc(OCc4ccc([N+](=O)[O-])cc4)ccc3c2=O)cc1OC | > 10 µM | > 10 µM
> 10 µM | > 10 µM | > 10 µM | > 10 µM | CC1(C)C=Cc2c(ccc3c(=O)c(-c4ccc(C=O)cc4)coc23)O1 | > 10 µM | > 10 µM
4.5 µM | 4.95 µM | 3.68 µM | 6.45 µM | C#CCOc1ccc2c(=O)c(-c3cc(OC)c(OC)cc3OC)coc2c1 | > 10 µM | 8.05 µM
5.4 µM | 0.89 µM | 2.28 µM | 3.75 µM | COc1cc(OC)c(-c2coc3cc(OCc4ccc(C(F)(F)F)cc4)ccc3c2=O)cc1OC | > 10 µM | 2.44 µM
2.4 µM | 0.94 µM | 1.02 µM | 0.47 µM | COc1cc(OC)c(-c2coc3cc(OCc4ccc(Cl)cc4)ccc3c2=O)cc1OC | 4.4 µM | 4.45 µM

— ChEMBL document CHEMBL3352483, “Synthesis, structure-activity relationships and biological evaluation of barbigerone analogues as anti-proliferative and anti-angiogenesis agents” (Bioorg Med Chem Lett, 2014)
